PAD4 FP inh: inhibitors of human PAD4 | recombinant PAD4, RCA probe fluorescence polarization | inhibition, % at 6.36 µM | actives 0.41% (n = 330,000) | AID 485272;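 active means percent inhibition above a cutoff equal to the mean of all tested compounds plus 3 SD, cut at about 15% in these data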;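 further: 0% = PAD4 with RCA probe and DMSO and 100% = probe without PAD4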
Fh CTSL1 inh: counter-screen for PFM18AAP inhibitors: inhibitors of F. hepatica cathepsin L1; actives 0.49% (n = 300,000); recombinant F. hepatica cathepsin L1, Z-Leu-Arg-MCA fluorescence; AID 1906; inhibition, % at 5.96 µM;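 active means inhibition above the mean of all tested compounds plus 3 SD, set per screening campaign, cut at about 17% in these data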;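 further: 0% = plate median of test compound wells and 100% = 1 µM Z-Phe-Ala-diazomethylketone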
Apaf1 inhib: human Apaf-1 inhibition; inhibition, % at 20 µM; actives 0.71% (n = 330,000); O14727; reconstituted apoptosome caspase-3 activity, DEVD-Rh110 fluorescence; active means inhibition of at least 40% at 20 µM;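 further: plate controls were DMSO wells for no effect and DEVD-CHO caspase inhibitor wells for full effect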
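Material: reconstituted apoptosome with Apaf-1, cytochrome c, caspase-9, procaspase-3, dATP. Technique: Rh110 fluorescence intensity. Buffer or medium: pH 7.5 Hepes buffer with CHAPS, BSA, DTT. Times: 30 min plus 50 min, RT.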
PP5 primary: blocks human protein phosphatase 5 activity | P53041 | purified PP5c, OMFP substrate fluorescence | inhibition, % at 6.7 µM | actives 0.18% (n = 320,000);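 active means inhibition above the campaign's mean inhibition across all tested compounds plus 3 SD, cut at about 9.5% in these data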;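 further: 0% = DMSO only and 100% = 100 µM cantharidin control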
UCH37 inh: inhibitors of human deubiquitinating enzyme UCH37; Q9Y5K5; purified proteasome/UCH37, Ub-AMC cleavage fluorescence; AID 588478; actives 0.33% (n = 330,000); inhibition, % (concentration not given with the values);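 active means mean inhibition over replicate wells above about 20%, limit read from the data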;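 further: 0% = compound-free wells with enzyme and 100% = wells lacking proteasome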
Target sequence (Q9Y5K5 whole entry, looked up): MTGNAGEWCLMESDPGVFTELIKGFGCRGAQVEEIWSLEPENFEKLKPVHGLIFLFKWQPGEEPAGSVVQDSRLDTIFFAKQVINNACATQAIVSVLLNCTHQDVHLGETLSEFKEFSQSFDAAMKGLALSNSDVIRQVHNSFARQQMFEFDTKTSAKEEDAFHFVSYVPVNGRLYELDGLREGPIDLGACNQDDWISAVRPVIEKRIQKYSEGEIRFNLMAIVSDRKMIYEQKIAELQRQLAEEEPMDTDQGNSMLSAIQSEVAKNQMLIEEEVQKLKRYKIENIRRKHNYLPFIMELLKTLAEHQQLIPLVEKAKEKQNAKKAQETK
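Reagent: Ub-AMC substrate; assay system: Proteasome-associated human UCH37 deubiquitinase; controls: no-proteasome and no-compound wells; read-out: % inhibition of Ub-AMC cleavage fluorescence; timing: 30 min preincubation with enzyme, 25 min cleavage at room temperature; signal: AMC fluorescence from Ub-AMC cleavage, excitation 355 nm, emission 460 nm; buffer or medium: Tris-HCl pH 7.4 plus ovalbumin, ATP-MgCl2, DTT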
GSTO1 inh: counter-screen for RBBP9 inhibitors: inhibitors of human GSTO1. P78417. actives 1.1% (n = 300,000). recombinant GSTO1, activity-based probe fluorescence polarization. AID 1974. inhibition, % at 5.96 µM;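 active means inhibition above the campaign mean inhibition plus 3 SD, cut at about 35% in these data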;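 further: 0% = GSTO1-1 with DMSO and 100% = wells lacking GSTO1-1 enzyme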
Target sequence (P78417 whole entry, looked up): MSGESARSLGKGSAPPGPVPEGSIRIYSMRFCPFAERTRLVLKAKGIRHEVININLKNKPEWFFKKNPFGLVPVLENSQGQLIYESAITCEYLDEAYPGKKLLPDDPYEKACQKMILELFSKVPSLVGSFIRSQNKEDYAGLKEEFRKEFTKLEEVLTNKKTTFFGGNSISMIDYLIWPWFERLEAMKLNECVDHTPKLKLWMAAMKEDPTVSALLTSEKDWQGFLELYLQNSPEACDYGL
* marks the source's active call; other numbers are inactive results; x = no result given. Sampled rows, rich in hits. Any-hit rate of the full collection: about 2%.

SMILES	PAD4 FP inh	Fh CTSL1 inh	Apaf1 inhib	PP5 primary	UCH37 inh	GSTO1 inh
CC(=NNC(=O)c1cccc(Br)c1)c1ccc(Br)cc1	x	x	x	x	-2	x
CCc1nnc(NC(=O)CSc2nnc(-c3ccco3)n2C)s1	0	-2	-9	2	5	6
Cc1ccc(OCC(=O)O/N=C(\N)Cc2ccc(Cl)cc2)cc1	3	-17	10	2	3	-4
COc1ccc(OCC(=O)O/N=C(\N)Cc2ccc(Cl)cc2)cc1	-4	30*	13	4	3	5
CC(C)=CCC/C(C)=C/CC/C(C)=C/CC/C(C)=C/CC1=C(C)C(=O)c2ccccc2C1=O	-4	1	26	3	0	-2
CC1CCN(C(=O)c2[nH]cnc2C(=O)NCc2ccc(CNC(=O)OC(C)(C)C)cc2)CC1	-2	x	1	0	28*	x
CN1CCc2c(sc(NC(=O)c3ccc(C(=O)c4ccccc4)cc3)c2C(N)=O)C1	1	2	44*	5	0	-24
Oc1ccc(O)c(Cc2nc3ccccc3[nH]2)c1	-3	-6	-3	2	1	70*
O=S(=O)(O)c1ccc(NN=Cc2ccccc2O)cc1	x	x	x	x	23*	x
Nc1cccc(C(=O)OCC(=O)NC2CCCc3ccccc32)c1 (configuration not stated)	1	0	1	0	-7	1
Cc1cc(C(=O)NN=Cc2ccc(N3CCOCC3)cc2)c(C)o1	x	x	x	x	-132	x
CC(=O)C1=C(C)N=c2sc(=Cc3ccc4c(c3)OCO4)c(=O)n2C1c1ccc(N(C)C)cc1 (configuration not stated)	x	x	x	x	5	x
COC/C=C/C1=CC2=CC(=O)C(C)(O)C(=O)C2=CO1 (configuration not stated)	1	0	6	4	x	42*
CN1C(=O)N(C)C2(c3ccccc3)Nn3c(sc(=Cc4ccccc4F)c3=O)=NC12c1ccccc1 (configuration not stated)	x	x	x	x	0	x
Cc1nnc(C)n1N=Cc1ccc2c(c1)OCCO2	x	x	x	x	-4	x
COc1ccccc1C(=O)Nc1ccccc1SC(=O)c1ccccc1OC	80*	-3	8	3	6	-4
COCCNC(=O)COc1ccc(Br)cc1Cl	0	-4	2	0	2	0
CC(=NNc1ccc(C(=O)O)cc1)c1ccc(O)c(O)c1O	x	x	x	x	21*	x
O=C(NCc1ccco1)/C(=C\C=C\c1ccccc1)NC(=O)c1ccco1	-2	17*	-1	1	13	-6
CCOC(=O)/C(C#N)=N\Nc1cc(Cl)ccc1OC	-3	32*	-9	1	x	7
NC(N)=N/N=C/c1ccc(OCc2ccccc2Cl)cc1	-5	-2	43*	4	x	0
O=C1c2[nH]nc(-c3ccccc3O)c2C(c2ccc(F)cc2)N1Cc1ccco1 (configuration not stated)	0	2	30	7	3	-41
COc1ccc(N(CC(=O)NN=Cc2ccc(OC)cc2OC)S(=O)(=O)c2ccccc2)cc1	x	x	x	x	2	x
O=C(CSc1ccc2ccccc2c1)NCCc1ccc(O)c(O)c1	-1	2	13	-2	0	52*
CC1=C(/C=C/C(C)=C/C=C/C(C)=C/CO)C(C)(C)CCC1	-3	4	8	1	78*	-13
SMILES	PAD4 FP inh	Fh CTSL1 inh	Apaf1 inhib	PP5 primary	UCH37 inh	GSTO1 inh
Clc1ccc(C=NN2CCN(Cc3ccccc3)CC2)cc1	x	x	x	x	0	x
NC(=S)N/N=C1\CCOc2ccc(F)cc21	-1	18*	-10	2	x	8
CC(=NOC(=O)c1cccc(Cl)c1)c1sc(C)nc1C	x	x	x	x	5	x
O=C(COc1ccc(-c2ccccc2)cc1)NN=Cc1ccccc1Br	x	x	x	x	4	x
COC(=O)CSc1nnc([C@H](CC(C)C)NC(=O)OC(C)(C)C)o1	-2	52*	4	1	3	-1
O=C(COc1ccccc1)N(Cc1nnc(-c2ccccc2Cl)o1)C1CC1	-10	-4	16	1	2	1
CCOc1ccccc1C=NNC(=O)c1cccc(S(=O)(=O)N(CC)CC)c1	x	x	x	x	2	x
Cc1cc(C)n(Cc2ccc(C(=O)N/N=C/c3ccc(-c4ccc([N+](=O)[O-])cc4)o3)o2)n1	-7	-1	-5	3	x	36*
CC(=O)Nc1ccc(NC2=C(Cl)C(=O)c3ccccc3C2=O)cc1	x	x	38	x	12	x
CCOc1cc(C=NNC(=O)c2ccc(NC(=O)C3CC3)cc2)ccc1O	x	x	x	x	5	x
C#CCOCCOCCOCCNc1nc(N2CCN(C(=O)[C@H]([C@@H](C)CC)n3cc(CCCCN)nn3)CC2)nc(N2CCN(C(=O)[C@H](CCCCN)n3cc(CCCC)nn3)CC2)n1	3	1	32	-1	-3	12
CC(=O)c1ccccc1NS(=O)(=O)c1cccc2nonc12	-3	-6	5	2	1	-1
CCc1ccc(-c2ccc(SCC(=O)Nc3nnc(C)s3)nn2)cc1	0	-10	-13	-2	2	36*
NC(=NOC(=O)CCCc1ccccc1)c1ccc([N+](=O)[O-])cc1	x	x	x	x	3	x
O=C(O)c1cc(-c2ccc(/C=c3\sc4nc5ccc(Br)cc5n4c3=O)o2)ccc1Cl	-3	-8	x	-1	x	41*
CN(C)N=Cc1ccc(OS(=O)(=O)c2ccccc2)cc1	x	x	x	x	4	x
CN(N=Cc1ccc(N(C)C)cc1)C1=NS(=O)(=O)c2ccccc21	x	x	x	x	0	x
OC(CNCC1CCCO1)Cn1c2ccccc2c2ccccc21 (configuration not stated)	-1	0	1	1	2	1
N#CCCN(C(=O)COC(=O)c1nc(Cl)ccc1Cl)c1ccccc1	-6	-7	6	-1	2	-3
COc1ccc(/C=C2/C(=O)N(c3c(F)c(F)c(F)c(F)c3F)N=C2C)cc1	-9	1	54*	0	1	-6
Cc1cc(C)nc(N=C(N)Nc2ccccc2-c2ccccc2)n1	x	x	x	x	4	x
Cc1nc(N)nc(NN=Cc2ccccc2)n1	x	x	x	x	5	x
COc1cc(C(=O)Nc2ccccn2)cc(OC)c1OC	-1	18*	3	3	-2	6
CC1(OC(=O)c2ccc(Cl)nc2)C(=O)C=C2C=C(c3ccc(C#N)cc3)OC=C2C1=O (configuration not stated)	1	1	x	1	x	36*
CCC(=O)N1CCN(c2nc(CC)nc3sc4c(c23)CCCC4)CC1	-3	2	6	3	6	-4
Cc1ccc(-n2nnnc2Sc2nc([N+](=O)[O-])nn2C)cc1C	-1	9	-4	1	20*	18
O=C(NC(O)C(=O)c1ccccc1)c1ccc(F)cc1 (configuration not stated)	2	18*	-3	2	3	7
CCOC(=O)C1(Cc2ccccc2)CCN(Cc2cccc(OC)c2O)CC1	2	18*	7	-1	1	15
[O-]/C(=C(\C(=S)Nc1cccc2ccccc12)[n+]1ccccc1)c1cccs1	11	2	30	1	6	37*
COc1ccc(OC)c(C=NNc2nncn2N=Cc2cc(OC)ccc2OC)c1	x	x	x	x	-5	x

Source: PubChem BioAssay (several laboratories)
